ABCB1 block = ABCB1 efflux pump inhibitors, primary screen, cell-based, multiplex, flow cytometry, ABCG2 counter-screen; ATP-dependent translocase ABCB1 (Homo sapiens), P08183; CCRF-Adr cells, JC-1 efflux; inhibition, % at 6.6 µM; 190,000 tested, 0.067% active; AID 1326, 2008; in the data active means inhibition above about 40%;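 further: 0% = vehicle and 100% = reference inhibitor; higher value means more JC-1 retained so stronger ABCB1 efflux block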
PMI activator = activators of human PMI, primary screen, biochemical, fluorescence intensity, near-Km mannose 6-phosphate | Mannose-6-phosphate isomerase (Homo sapiens), P34949 | purified human PMI, coupled resazurin fluorescence, 20 min; hits give high values; 1 = vehicle control, 0 substrate-free wells | activation factor at 20 µM | 190,000 tested, 0.005% active | AID 1214, 2008;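 active means activation factor of 2 or more at 20 µM, relative to plate controls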
Target sequence (P34949 whole entry, looked up): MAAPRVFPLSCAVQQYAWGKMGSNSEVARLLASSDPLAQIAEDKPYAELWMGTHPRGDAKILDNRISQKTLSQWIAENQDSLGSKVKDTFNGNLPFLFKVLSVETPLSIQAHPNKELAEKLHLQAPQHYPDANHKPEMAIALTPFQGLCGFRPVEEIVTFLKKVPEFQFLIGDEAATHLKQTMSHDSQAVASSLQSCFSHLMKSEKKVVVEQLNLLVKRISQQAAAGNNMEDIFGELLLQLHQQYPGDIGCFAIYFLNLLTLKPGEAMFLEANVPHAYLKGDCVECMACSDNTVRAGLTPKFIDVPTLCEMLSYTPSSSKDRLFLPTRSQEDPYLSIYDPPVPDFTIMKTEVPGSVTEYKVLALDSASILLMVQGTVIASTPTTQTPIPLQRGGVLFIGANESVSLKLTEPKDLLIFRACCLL
ABCG2 inh = ABCG2 efflux pump inhibitors, primary screen, multiplex with ABCB1, IgMXP3 cells, flow cytometry | Broad substrate specificity ATP-binding cassette transporter ABCG2 (Homo sapiens), Q9UNQ0 | JC-1 efflux | inhibition, % at 6.6 µM | 190,000 tested, 0.1% active;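 active means inhibition above 80%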;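 further: 0% = DMSO and 100% = nicardipine control wells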
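Assay system – ABCG2 IgMXP3 and barcoded ABCB1 CCRF-Adr cell mix · Input – 3 million cells/mL in well · Reagent – JC-1 fluorescent substrate · Compound – single test compound dose, 6.6 µM final · Timing – 10 min exposure at 25 °C with rotation, no wash · Detection – flow cytometry of retained JC-1 fluorescence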
ROMK primary = ROMK potassium channel modulators, primary screen, cell-based, thallium flux, MLSMR library. 130,000 tested, 2% active. ATP-sensitive inward rectifier potassium channel 1 (Homo sapiens), P48048. Tet-inducible ROMK, thallium flux fluorescence; actives lie on both sides. B-score at 10 µM;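 active means signal ratio slope over the read window, or its plate-corrected B-score, at least 3 SD from the plate mean, either direction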;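 further: B-score of the F/F0 ratio slope over 7 to 12 s after thallium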
Cl transport mod = KCC2 cotransporter modulators, thallium flux, primary screen, cell-based, HEK293 KCC2, FluoZin-2 fluorescence, MLSMR; Solute carrier family 12 member 5 (Homo sapiens), Q9H2X9; KCC2 cells, thallium flux FluoZin-2 fluorescence; B-score of Tl+ flux slope (higher = more flux/activation; lower = inhibition) at 10 µM; 190,000 tested, 2.2% active;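 active means thallium flux slope and its plate-corrected score both differing from the plate sample mean at a set confidence after two filtering rounds, in either direction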;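 further: slope of fluorescence scaled to starting intensity during 10 to 20 s after thallium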
PMI act hi M6P = human PMI activators, high substrate, primary screen, biochemical, fluorescence intensity, near-saturating mannose 6-phosphate; Mannose-6-phosphate isomerase (Homo sapiens), P34949; coupled PMI enzyme assay, resazurin fluorescence, 20 min; hits give high values; 1 = untreated enzyme, 0 = substrate-free blank; 190,000 tested, 0.34% active; activation factor at 20 µM;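 active means activation factor of 2 or more at 20 µM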
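Test system: human phosphomannose isomerase with PGI, G6PDH, diaphorase coupling enzymes; Amount: PMI at 15 ng/mL final; Reagent: Mannose-6-phosphate 1.0 mM (near-saturating) plus 0.22 mM NADP+; Timing: 20 min, room temperature; Technique: resorufin fluorescence at Ex 544/Em 590 nm; Dosing: 20 µM single dose.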
KCC2 secondary = KCC2 modulators in sodium-free buffer, confirmation, cell-based, HEK293 KCC2, thallium flux, secondary assay. FluoZin2 fluorescence; hits give high values. 3,700 tested, 15% active. shares compounds with Cl transport mod. normalised thallium flux (F/F0 slope) at 10 µM;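 active means thallium flux slope above the same plate's solvent-only control mean plus 3 SD; inconclusive means the two replicate wells disagree; inactive means no significant difference from solvent-only control wells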
KCC2 bumet counter = thallium flux persisting under bumetanide in KCC2 cells, confirmation, counter-screen for KCC2 modulator project, cell-based, HEK293 KCC2, FluoZin2, secondary assay 3. HEK293-KCC2 + bumetanide/ouabain; hits give high values. shares compounds with Cl transport mod. 3,700 tested, 49% active. normalized thallium flux at 10 µM. AID 1714, 2009;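 active means thallium entry rate above the same plate's blocked-transporter control wells by more than 3 SD; inconclusive means the two repeat wells disagree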;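 further: raw slope of fluorescence over initial fluorescence between 10 and 20 s after thallium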
KCC2 sec2 = KCC2 modulators without ouabain present, confirmation, cell-based, HEK293 KCC2, thallium flux, FluoZin2, secondary assay 2. shares compounds with Cl transport mod. normalized thallium flux at 10 µM. thallium flux FluoZin2 fluorescence; actives lie on both sides; F/F0 rise rate, 10–20 s post-thallium. 3,700 tested, 23% active;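 active means thallium flux slope more than 3 SD above or below the plate's solvent-only control mean, mostly below; inconclusive means the two repeat wells disagreed; inactive means no significant shift from solvent-only controls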;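 further: raw slope with 0.1% DMSO as baseline and bumetanide as block control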
HEK293 Tl flux = thallium flux modulation in parental HEK cells, confirmation, counter-screen for KCC2 modulator project, cell-based, counterscreen 1. shares compounds with Cl transport mod. HEK293 parental cells, thallium flux FluoZin2, ouabain; baseline-ratio fluorescence slope, 10–20 s after thallium. thallium flux rate (normalised fluorescence) at 10 µM. 3,700 tested, 46% active;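 active means thallium flux rate significantly above the same plate's solvent-only control wells, beyond their mean plus 3 SD; inconclusive means the two replicate wells gave conflicting results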
KCC2 retest ouab = KCC2 inhibitors and activators, ouabain retest, confirmation, HEK-KCC2 cells; shares compounds with Cl transport mod; HEK293-KCC2, thallium flux FluoZin2 fluorescence; bidirectional: low = inhibitor, high = activator; raw Tl+ flux slope (below DMSO = inhibition, above = activation) at 10 µM; 3,700 tested, 48% active; AID 1717, 2009;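 active means thallium flux slope beyond 3 SD from same-plate DMSO control mean in most replicates, usually higher, sometimes lower; inconclusive means repeat tests gave conflicting results; inactive means no significant difference from controls in most replicates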;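 further: slope of initial-normalized fluorescence between seconds 10 and 20 after thallium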
HEK counter2 = native HEK Tl+ uptake effects, second counter-screen – HEK cells, counterscreen 2, counter-screen for KCC2 modulator project, confirmation; shares compounds with Cl transport mod; AID 1718, 2009; 3,700 tested, 33% active; HEK293 parental, thallium flux FluoZin-2 fluorescence slope; thallium flux slope at 10 µM;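 active means thallium flux slope above the same plate's solvent-control mean plus 3 SD in both duplicate wells; inconclusive means duplicate wells that disagreed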;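 further: run without ouabain in cells lacking the KCC2 cotransporter; slope of fluorescence scaled to its starting value between 10 and 20 s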
* marks the source's active call; other numbers are inactive results; ? = inconclusive; / = not tested or not shown. A selection: hits, their analogues and other compounds. The true share with any hit is near 3.3%.

SMILES	ABCB1 block	PMI activator	ABCG2 inh	ROMK primary	Cl transport mod	PMI act hi M6P	KCC2 secondary	KCC2 bumet counter	KCC2 sec2	HEK293 Tl flux	KCC2 retest ouab	HEK counter2
O=C(NCc1nc(-c2ccccc2)cs1)c1ccccc1	0	1	8	-2	-4.3*	1	0.0068	?	0.022*	0.0076	?	0.011
CCn1c(CNC(=O)COc2ccc(C(C)C)cc2)nnc1SCC(=O)Nc1ccc(F)cc1	0	0.9	3	/	-2.3	0.9	/	/	/	/	/	/
N#CC1=C(N)N=C(SCc2ccccc2)C(C(N)=O)C12CCCCC2 (configuration not stated)	1	0.9	3	/	-5.5*	1	0.007	0.0094*	?	0.0076	0.014*	0.01
CCCS(=O)(=O)N1CCC(C(=O)N2CCC(Cc3ccccc3)CC2)CC1	0	0.9	2	0.65	/	0.9	0.0076	0.0066	0.029	0.0075	0.028*	0.01
C=CCn1c(CCNC(=O)c2ccccc2F)nnc1SCC(=O)Nc1nc2ccccc2s1	2	1	17	0.45	/	0.9	0.016	0.0043	0.025*	0.0064	0.014	0.0086
CCN(CC)C(=O)CC(c1ccc(N(C)C)cc1)c1c(O)cc(OC)cc1OC (configuration not stated)	/	/	/	/	0.047	/	/	/	/	/	/	/
N/C(CCN1CCCCC1)=N/O	0	1	2	0.25	-0.49	0.9	/	/	/	/	/	/
C=CCNC(=O)NC(=O)CSc1nc2cc([N+](=O)[O-])ccc2n1-c1cccc(C(F)(F)F)c1	2	0.9	23	-0.32	7.6*	1	0.0079	0.014*	0.032	0.011*	?	0.0095
CCOC(=O)c1oc2ccc(/C=N/O)c(Cl)c2c1C	0	0.8	1	-0.11	-0.66	0.8	/	/	/	/	/	/
CC1=C(C(=O)OCCOc2ccccc2)C(c2ccsc2)NC(=O)N1C (configuration not stated)	2	1.1	4	-1.3	-6.6*	1	0.0084	0.006	0.03*	0.0038	0.016*	0.011
CCCCN(C(=O)c1ccc(Cl)c(S(=O)(=O)N2CCOCC2)c1)c1c(N)n(CCC)c(=O)[nH]c1=O	/	/	/	/	0.82	/	/	/	/	/	/	/
Cc1ccc(NC(=O)Cc2ccc(F)cc2)cc1	0	1.1	2	-1.7	2.6*	1	0.0085	0.006	0.035	0.0038	0.02	0.011
O=c1nc(SCc2ccccc2Cl)nc(-c2ccc(Cl)cc2)[nH]1	/	/	/	0.47	67*	/	0.0091	0.0068	0.036	?	?	0.0094
O=C1N(Cc2cccc(Cl)c2)C[C@@H]2C[C@@H](c3cccc4cccnc34)N3CCC[C@@]123	0	1	-2	-1.8	-1	1	/	/	/	/	/	/
O=C(c1ccc(Br)cc1)c1sc(N2CCOCC2)nc1-c1ccccc1	0	0.8	4	0.18	0.5	0.9	/	/	/	/	/	/
Fc1ccccc1CSc1nncn1NC/C=C/c1ccccc1	1	1	3	/	-4.8*	0.9	0.0073	0.0086*	?	0.0075	0.017	0.011
CC1Cc2ccccc2N1C(=O)/C=C/c1cccc(F)c1 (configuration not stated)	1	0.9	3	0.015	-4.4*	0.9	0.0065	0.0051	0.023*	0.0071	0.015*	0.01
O=C(/C=C/c1ccccc1)N1CCC(Cc2ccccc2)CC1	0	1	1	/	/	1	0.0068	0.006	0.027	0.0068	0.014*	0.01
Cc1ccc(S(=O)(=O)Cn2nnnc2C(C(C)C)N2CCN(Cc3ccco3)CC2)cc1 (configuration not stated)	3	0.9	4	/	-2.5*	0.9	0.0074	0.0043	0.028	0.008	0.016	0.011
Cc1ccccc1-n1c(-c2csc(C)c2C)n[nH]c1=S	0	0.9	-5	/	2.4	0.9	/	/	/	/	/	/
C=C(C)c1cccc(C(C)(C)NC(=O)N2CCCC(C(N)=O)C2)c1 (configuration not stated)	1	1	-4	/	1.3	1	/	/	/	/	/	/
O=C1N(Cc2cccc(Cl)c2)C[C@@H]2C[C@@H](c3cccc4ncccc34)N3CCC[C@@]123	4	1	2	-2.7	/	1.1	0.0098	0.0052	0.036	0.0035	0.019	0.011
COc1cccc(NC(=O)c2nnn(Cc3ccc(Br)cc3F)c2N)c1	0	0.9	1	/	0.45	0.8	/	/	/	/	/	/
S=c1nc(-c2ccccc2)n(CCCN2CCOCC2)c2c1CCCC2	0	1	0	/	12*	0.9	0.018*	0.024*	0.034	0.026*	0.037*	?
Cc1ccc(-n2sc3ccccc3c2=O)cc1S(=O)(=O)N1CCCCC1	0	0	0	0.25	1.2	0.1	/	/	/	/	/	/
Cc1cc(NC(=O)CSc2nc(C(C)C)nc3sc(C)c(C)c23)no1	2	1	24	0.015	9.3*	1	?	0.034*	0.038	0.017*	?	0.012*

Screening data from PubChem.
